Legend:
[1] = system: L1210; test: Antitumor activity was determined against the ic implanted L1210 lymphoid leukemia in mice by change in […] at 133 mg/kg (1,5,9qd treatment schedule) dosage; format: functional, Mus musculus
How it was run: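 DBA/2J mice, 6 per group (wt 26-32 g), inoculated ic with 1×10^5 L1210 cells on day 0. Dosing ip began 24 h after inoculation, with a sonicated solution or suspension in 0.9% NaCl containing 0.5% Tween-80, given over a range of doses. Animals were followed daily until death. Body weight change, median survival T/C, and %ILS = (T/C − 1) × 100 were computed from survivors per NCI protocols.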

[2] = system: L1210; test: Antitumor activity was determined against the ic implanted L1210 lymphoid leukemia in mice by median survival time at 133 mg/kg (1,5,9qd treatment schedule) dosage; 20.0/8.0
[3] = system: L1210; test: Antitumor activity was determined against the ip implanted L1210 leukemia in mice by range in survival days at 300 mg/kg (treatment of 1qd schedule) dosage; Range is 14->45; format: functional, Mus musculus; conditions: route intraperitoneal
How it was run: (§1)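 DBA/2J mice, 23-28 g, in groups of 6, were inoculated ip with 1×10^6 L1210 cells on day 0. Dosing was ip starting 24 h later on the stated daily schedules. Conjugates were given as sonicated solutions and reference prodrugs as suspensions in 0.9% NaCl with 0.5% Tween-80. Mice were observed daily until death or 45 days. Median survival T/C was calculated from survivors per NCI protocols.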

[4] = system: P388; test: Antitumor activity was determined against the ip implanted P388 leukemia in mice by range in survival days at 133 mg/kg (treatment of 1,5,9qd schedule) dosage; Range is 31->45; format: functional, Mus musculus; conditions: route intraperitoneal
[5] = system: L1210; test: Antitumor activity was determined against the ip implanted L1210 leukemia in mice by percent median survival rate (treated/control) at 40 mg/kg (treatment of 1-5qd schedule) dosage; 30.0/8.0; format: functional, Mus musculus; conditions: route intraperitoneal; how it was run: as §1
[6] = system: L1210; test: Antitumor activity was determined against the ic implanted L1210 lymphoid leukemia in mice by range in survival days at 100 mg/kg (treatment of 1-5qd schedule) dosage; Range is 21-24; format: functional, Mus musculus
[7] = system: L1210; test: Antitumor activity against the ic implanted L1210 lymphoid leukemia in mice expressed as optimal dose (1 qd treatment schedule) required to produce greatest increase in life span was determined
[8] = system: P388; test: Antitumor activity was determined against the ip implanted P388 leukemia in mice by percent increase in life span at 200 mg/kg (treatment of 1-5qd schedule) dosage; format: functional, Mus musculus; conditions: route intraperitoneal
How it was run: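 DBA/2J mice, 23-33 g, in groups of 6, were inoculated ip with 1×10^6 P388 cells on day 0. Dosing was ip from 24 h on the stated schedules, in 0.9% NaCl with 0.5% Tween-80 (sonicated solution or suspension). Survival was followed daily until death or 45 days. Median T/C was calculated from survivors per NCI protocols, with ILS = (T/C − 1) × 100.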

[9] = system: L1210; test: Antitumor activity was determined against the ic implanted L1210 lymphoid leukemia in mice by range in survival days at 300 mg/kg (treatment of 1-5qd schedule) dosage; Range is 15-18; format: functional, Mus musculus
[10] = system: L1210; test: Antitumor activity was determined against the ic implanted L1210 lymphoid leukemia in mice by percent increase in life span at 300 mg/kg (treatment of 1-5qd schedule) dosage; format: functional, Mus musculus
How it was run: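 DBA/2J mice, groups of 6 (26-32 g), got 1 × 10^5 L1210 cells ic on day 0. Dosing was ip starting 24 h later, as a sonicated solution or suspension in 0.9% NaCl with 0.5% Tween-80, over a wide dose range. Mice were followed daily until death. Median survival T/C was taken from survivors per NCI protocols, and ILS = (T/C − 1) × 100. Active range means doses giving ILS ≥25%; optimal dose means greatest ILS.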

[11] = system: L1210; test: Antitumor activity against ip implanted L1210 leukemia in mice expressed as active dose range (1-5qd treatment schedule) required to produce increase in life span by >25% was determined; 60-100; format: functional, Mus musculus
How it was run: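 DBA/2J mice, groups of 6 (23-28 g), were inoculated ip with 1 × 10^6 L1210 cells on day 0. Dosing was ip from 24 h, in 0.9% NaCl with 0.5% Tween-80 (sonicated solution or suspension). Mice were observed daily until death or day 45. Median survival T/C followed NCI protocols, and ILS = (T/C − 1) × 100. Active range means doses giving ILS ≥25%; optimal dose means greatest ILS.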

[12] = system: P388; test: Antitumor activity was determined against the ip implanted P388 leukemia in mice by change in […] at 67 mg/kg (treatment of 1,5,9qd schedule) dosage; format: functional, Mus musculus; conditions: route intraperitoneal
How it was run: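 P388 leukemia, 1×10^6 cells implanted ip on day 0 into DBA/2J mice, groups of 6 (wt 23-33 g). Dosing ip started 24 h post-inoculation, vehicle 0.9% NaCl containing 0.5% Tween-80. Animals were observed daily until death or 45 days. Outputs were weight change, median survival T/C from survivors per NCI protocols, and %ILS = (T/C − 1) × 100.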

CCCCCCCCCCCCCCCC(=O)OC[C@H](COP(=O)(O)OP(=O)(O)OC[C@H]1O[C@@H](n2ccc(N)nc2=O)[C@@H](O)[C@@H]1O)OC(=O)CCCCCCCCCCCCCCC
Weight change [1]: -1.11 g mouse-1 | median survival time [2]: 20 days | Range [3]: 14 | Range [4]: 31 | median survival time [5]: 30 days

CCCCCCCCCCCCCCCCOCC(COP(=O)(O)OP(=O)(O)OC[C@H]1O[C@@H](n2ccc(N)nc2=O)[C@@H](O)[C@@H]1O)OC(=O)CCCCCCCCCCCCCCC (mixture of isomers)
Range [6]: 21 | Optimal dose [7]: 500 mg

Nc1ccn([C@@H]2O[C@H](CO)[C@@H](O)[C@@H]2O)c(=O)n1 [CYTARABINE]
ILS [8]: 109 | Range [9]: 15 | ILS [10]: 129

CCCCCCCCCCCCCCCCCCOCC(COP(=O)(O)OP(=O)(O)OC[C@H]1O[C@@H](n2ccc(N)nc2=O)[C@@H](O)[C@@H]1O)OC(=O)CCCCCCCCCCCCCCC (mixture of isomers)
Active dose range [11]: 60 mg/kg/day | Weight change [12]: 0.63 g mouse-1
